From ChEMBL document CHEMBL1139138, “Pyrrolidine-constrained phenethylamines: The design of potent, selective, and pharmacologically efficacious dipeptidyl peptidase IV (DPP4) inhibitors from a lead-like screening hit” (Bioorg Med Chem Lett, 2007)

Tests used:
Assay type in all cases: ADME
[1] = Half life in rat liver microsome; settings: liver microsomes
Method in brief: (§1)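 Stability on incubation with rat or human liver microsomes, expressed as half-life.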

[2] = Half life in human liver microsome; settings: liver microsomes; method in brief: as §1
Cytochrome P450 2D6 = Cytochrome P450 2D6 (Homo sapiens, UniProt P10635); assay: Inhibition of CYP2D6
Sequence of Cytochrome P450 2D6 (P10635 whole entry): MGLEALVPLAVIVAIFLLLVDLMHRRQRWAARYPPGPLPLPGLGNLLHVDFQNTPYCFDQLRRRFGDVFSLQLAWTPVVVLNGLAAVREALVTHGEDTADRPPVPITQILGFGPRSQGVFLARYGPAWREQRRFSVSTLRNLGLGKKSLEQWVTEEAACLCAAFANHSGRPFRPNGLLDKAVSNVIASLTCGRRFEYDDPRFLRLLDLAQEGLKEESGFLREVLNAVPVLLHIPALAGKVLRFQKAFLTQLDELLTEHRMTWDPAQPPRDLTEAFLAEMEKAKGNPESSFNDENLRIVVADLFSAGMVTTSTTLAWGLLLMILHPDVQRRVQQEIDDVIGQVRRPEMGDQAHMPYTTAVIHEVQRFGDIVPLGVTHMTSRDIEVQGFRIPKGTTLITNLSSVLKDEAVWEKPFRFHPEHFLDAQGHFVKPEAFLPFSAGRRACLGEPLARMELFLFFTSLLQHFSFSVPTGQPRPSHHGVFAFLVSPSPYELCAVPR

Cytochrome P450 3A4 = Cytochrome P450 3A4 (Homo sapiens, UniProt P08684); assay: Inhibition of CYP3A4
Sequence of Cytochrome P450 3A4 (P08684 whole entry): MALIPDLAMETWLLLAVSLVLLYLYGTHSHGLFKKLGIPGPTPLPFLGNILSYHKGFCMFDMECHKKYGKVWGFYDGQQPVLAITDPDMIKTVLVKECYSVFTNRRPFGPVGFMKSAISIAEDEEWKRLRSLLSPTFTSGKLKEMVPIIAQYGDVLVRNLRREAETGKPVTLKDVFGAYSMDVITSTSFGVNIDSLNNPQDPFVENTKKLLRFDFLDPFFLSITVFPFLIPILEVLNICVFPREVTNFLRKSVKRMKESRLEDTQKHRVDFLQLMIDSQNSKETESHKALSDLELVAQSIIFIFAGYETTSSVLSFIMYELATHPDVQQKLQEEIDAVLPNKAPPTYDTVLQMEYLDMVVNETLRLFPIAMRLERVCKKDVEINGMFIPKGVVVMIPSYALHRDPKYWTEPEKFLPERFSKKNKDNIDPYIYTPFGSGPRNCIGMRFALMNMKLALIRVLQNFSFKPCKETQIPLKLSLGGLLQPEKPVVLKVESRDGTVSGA

Cytochrome P450 2C9 = Cytochrome P450 2C9 (Homo sapiens, UniProt P11712); assay: Inhibition of CYP2C9
Sequence of Cytochrome P450 2C9 (P11712 whole entry): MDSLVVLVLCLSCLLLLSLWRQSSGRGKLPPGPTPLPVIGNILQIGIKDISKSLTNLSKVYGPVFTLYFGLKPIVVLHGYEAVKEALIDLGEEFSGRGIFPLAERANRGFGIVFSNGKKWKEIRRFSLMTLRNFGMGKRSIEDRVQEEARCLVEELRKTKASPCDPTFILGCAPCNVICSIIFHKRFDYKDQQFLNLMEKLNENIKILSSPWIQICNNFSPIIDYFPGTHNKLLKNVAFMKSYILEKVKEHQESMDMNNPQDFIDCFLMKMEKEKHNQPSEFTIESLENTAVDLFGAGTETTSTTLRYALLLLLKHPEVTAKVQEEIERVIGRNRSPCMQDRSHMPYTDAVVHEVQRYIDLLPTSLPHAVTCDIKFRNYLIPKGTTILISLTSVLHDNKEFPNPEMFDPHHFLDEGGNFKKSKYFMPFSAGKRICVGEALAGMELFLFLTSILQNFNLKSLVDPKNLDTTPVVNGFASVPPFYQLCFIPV

Compound | half-life [1] [h] | half-life [2] [h] | IC50 (Cytochrome P450 2D6) [µM] | IC50 (Cytochrome P450 3A4) [µM] | IC50 (Cytochrome P450 2C9) [µM]
NC1CN(C(=O)NCc2cccc(F)c2)CC1c1ccc(Cl)cc1Cl (racemic) | > 3 | > 3 | – | – | –
COc1cccc(CN(C)C(=O)N2CC(N)C(c3ccc(Cl)cc3Cl)C2)c1 (racemic) | > 3 | > 3 | – | – | –
NC1CN(c2cc(-c3ccsc3)ncn2)CC1c1cc(F)c(F)cc1Cl (racemic) | > 3 | > 3 | – | – | –
NC1CN(c2nccc(-c3ccsc3)n2)CC1c1ccc(Cl)cc1Cl (racemic) | > 3 | > 3 | – | – | –
NC1CN(c2ccnc(-c3ccsc3)n2)CC1c1ccc(Cl)cc1Cl (racemic) | > 3 | > 3 | – | – | –
NC1CN(c2cc(-c3ccsc3)ncn2)CC1c1ccc(F)cc1Cl (racemic) | > 3 | > 3 | – | – | –
CCOC(=O)N1CC(N)C(c2ccc(Cl)cc2Cl)C1 (racemic) | > 3 | > 3 | – | – | –
Cc1cccc(COC(=O)N2CC(N)C(c3ccc(Cl)cc3Cl)C2)n1 (racemic) | > 3 | > 3 | – | – | –
NC1CN(c2nccc(-c3ccccc3)n2)CC1c1ccc(Cl)cc1Cl (racemic) | > 3 | > 3 | – | – | –
NC1CN(c2cc(-c3ccsc3)ncn2)CC1c1ccc(Cl)cc1Cl (racemic) | > 3 | > 3 | – | – | –
NC1CN(c2cc(-c3ccsc3)ncn2)CC1c1cc(F)c(F)cc1F (racemic) | > 3 | > 3 | 0.098 | > 10 | > 10
CC(=O)N1CC(N)C(c2ccc(Cl)cc2Cl)C1 (racemic) | > 3 | > 3 | – | – | –
CCNC(=O)N1CC(N)C(c2ccc(Cl)cc2Cl)C1 (racemic) | > 3 | > 3 | – | – | –
CCN(C)C(=O)N1CC(N)C(c2ccc(Cl)cc2Cl)C1 (racemic) | > 3 | > 3 | – | – | –
NC1CN(c2ccccc2)CC1c1ccc(Cl)cc1Cl (racemic) | > 3 | > 3 | – | – | –
